In ChEMBL document CHEMBL1122742, “Cardiotonic agents. 1. 4,5-Dihydro-6-[4-(1H-imidazol-1-yl)phenyl]-3 (2H)-pyridazinones: novel positive inotropic agents for the treatment of congestive heart failure” (J Med Chem, 1984):
Where “and” joins values, the source holds several entries; their conditions need not be identical. Equal values may be shown once. Blank lines part the entries; values can stand above or below the compound they belong to.

Columns and labels:
Canis familiaris [1] = assay: Positive inotropic effect (reduced mean aortic blood pressure) in anesthetized dogs at 0.001-1.0 mg/kg intravenous administration; assay type: functional, Canis lupus familiaris, Artery
Summary of the method: (§1)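 Anesthetized dogs were given increasing intravenous half-log doses within 0.001–1.0 mg/kg. Heart rate, aortic blood pressure and dP/dtmax were recorded simultaneously. Changes are expressed as percent of control, with mean ± error at each dose.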

Canis familiaris [2] = assay: Positive inotropic effect (increase in heart rate) in anesthetized dogs at 0.001-1.0 mg/kg intravenous administration, range is 2.5-43.8; assay type: functional, Canis lupus familiaris; summary of the method: as §1
Canis familiaris [3] = assay: Positive inotropic activity in anesthetized dogs; assay type: functional; details: Canis lupus familiaris
Summary of the method: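 Anesthetized dogs received increasing intravenous half-log doses across 0.001–1.0 mg/kg. dP/dtmax was recorded while heart rate and aortic pressure were monitored. ED50 was taken from the linear part of each animal's dose–response curve by least squares, then averaged as mean and SEM.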

Canis familiaris [4] = assay: Positive inotropic effect (increase in heart rate) in chronically instrumented conscious dogs at 0.1 mg/kg oral administration for 6 hours
Canis familiaris [5] = assay: Positive inotropic effect (increased myocardial contractility) in anesthetized dogs at 0.001-0.10 mg/kg intravenous administration, range 10.5-148.5
Canis familiaris [6] = assay: Positive inotropic effect (increased myocardial contractility) in chronically instrumented conscious dogs at 0.1 mg/kg oral administration for 6 hours
Canis familiaris [7] = assay: Positive inotropic effect (reduced mean aortic blood pressure) in anesthetized dogs at 0.001-1.0 mg/kg intravenous administration, range 0.7-22.4; assay type: functional, Canis lupus familiaris, Artery; summary of the method: as §1
Canis familiaris [8] = assay: Positive inotropic effect (increased myocardial contractility) in chronically instrumented conscious dogs at 1.0 mg/kg oral administration for 6 hours; assay type: functional, Canis lupus familiaris
Canis familiaris [9] = assay: Positive inotropic effect (increase in heart rate) in anesthetized dogs at 0.001-1.0 mg/kg intravenous administration, range is 1.2-33.8; assay type: functional, Canis lupus familiaris; summary of the method: as §1
Canis familiaris [10] = assay: Positive inotropic effect (increase in heart rate) in chronically instrumented conscious dogs at 1.0 mg/kg oral administration for 6 hours; assay type: functional, Canis lupus familiaris
Bos taurus = species on record: Bos taurus; assay: Percent inhibition of crude bovine cardiac phosphodiesterase at 190 uM
Canis familiaris [11] = assay: Positive inotropic effect (increased myocardial contractility) in anesthetized dogs at 0.01-1.0 mg/kg intravenous administration, range 10.2-146.7

Structure (SMILES): CC1CC(O)=NN=C1c1ccc(-n2ccnc2)cc1 (configuration not stated) [CI-930]
Blood pressure (Canis familiaris [1]): 19 and 7.4
Heart rate (Canis familiaris [2]): 2.5
ED50 (Canis familiaris [3]): 0.013 mg/kg
Heart rate (Canis familiaris [4]): 41.6
dP/dt max (Canis familiaris [5]): 10.5
dP/dt max (Canis familiaris [6]): 50.2

Structure (SMILES): CSc1ccc(C(=O)c2[nH]c(=O)[nH]c2C)cc1 [ENOXIMONE]
ED50 (Canis familiaris [3]): 0.283 mg/kg

inhibition (Bos taurus): 50%
Structure (SMILES): O=C1CCC(c2ccc(-n3ccnc3)cc2)=NN1 [IMAZODAN]
Blood pressure (Canis familiaris [7]): 0.7
dP/dt max (Canis familiaris [8]): 42.6
Heart rate (Canis familiaris [9]): 0
Heart rate (Canis familiaris [10]): 48.1
ED50 (Canis familiaris [3]): 0.045 mg/kg
dP/dt max (Canis familiaris [11]): 10.2

Structure (SMILES): Nc1cc(-c2ccncc2)c[nH]c1=O [INAMRINONE]
ED50 (Canis familiaris [3]): 0.389 mg/kg

Structure (SMILES): Cc1[nH]c(=O)c(C#N)cc1-c1ccncc1 [MILRINONE]
ED50 (Canis familiaris [3]): 0.037 mg/kg

Structure (SMILES): COc1cc([S+](C)[O-])ccc1-c1nc2cccnc2[nH]1 (configuration not stated) [SULMAZOLE]
ED50 (Canis familiaris [3]): 0.435 mg/kg
